Among the data in ChEMBL document CHEMBL1649428, “An ABC transporter of Streptococcus pneumoniae involved in susceptibility to vancoresmycin and bacitracin” (2009) are MIC values, retold here.

Type in all cases: functional
Assay [1] deals with Streptococcus pneumoniae. Description: Antimicrobial activity against Streptococcus pneumoniae R6 by agar dilution method. The method, boiled down:
(§1)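 Agar dilution MIC against the strain. Vancoresmycin was tested at 0.3 to 0.8 μg/ml in 0.05 μg/ml steps, diluted from a 0.5 mg/ml methanol stock kept at −20°C. Bacitracin was tested at 0.5 to 6 μg/ml in 0.2 μg/ml steps. Pneumococci are routinely grown at 37°C. MIC is the mean of three independent experiments.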
On the technique in general: In agar dilution, organisms are placed on agar that contains the substance at set levels.

The subject of assay [2] is Streptococcus pneumoniae. As to the kind of experiment: Antimicrobial activity against copY and cyl deficient Streptococcus pneumoniae VarE mutant by agar dilution method.
In assay [3] the test system is Streptococcus pneumoniae. Description: Antimicrobial activity against copY and cyl deficient Streptococcus pneumoniae VarA mutant by agar dilution method.
The subject of assay [4] is Streptococcus pneumoniae. Description: Antimicrobial activity against copY and cyl deficient Streptococcus pneumoniae VarF mutant by agar dilution method.
In assay [5] the test system is Streptococcus pneumoniae. As to the kind of experiment: Antimicrobial activity against Streptococcus pneumoniae VarG transformed with spr0813 C1744T mutant gene by agar dilution method. The method, boiled down: as §1
For assay [6], the system named is Streptococcus pneumoniae. As to the kind of experiment: Antimicrobial activity against Streptococcus pneumoniae R6 transformed with DNA containing spr0813 C1744T mutant gene selected after drug exposure by agar dilution method. The gist of the method:
as §1

Assay [7] concerns Streptococcus pneumoniae. Description: Antimicrobial activity against Streptococcus pneumoniae R6 transformed with DNA containing spr0813 C1744T::aphIII mutant gene selected after kanamycin exposure by agar dilution method. The gist of the method: as §1
The subject of assay [8] is Streptococcus pneumoniae. As to the kind of experiment: Antimicrobial activity against kanamycin-resistant and spr0811-spr0813::aphIII deficient Streptococcus pneumoniae R6 by agar dilution method. The gist of the method: as §1
Assay [9] concerns Streptococcus pneumoniae. Description: Antimicrobial activity against kanamycin-resistant and spr0811-spr0813::aphIII deficient Streptococcus pneumoniae VarG by agar dilution method. The method, boiled down: as §1
Assay [10] has as its system Streptococcus pneumoniae. As to the kind of experiment: Antimicrobial activity against Streptococcus pneumoniae R6 transformed with DNA containing spr0813 C1744T mutant gene selected after vancoresmycin exposure by agar dilution method. The gist of the method: as §1

Values after ≈ are worked out from the molar mass of the structure shown. Bridge positions count the residues as written; N and C are the ends. Square brackets hold non-standard residues; d marks the D form. Peptide text beside a SMILES is read from it. * marks the point of attachment. Ileψ(thiazoline)Cys = CC[C@H](C)[C@H](N)C1=N[C@H](C(=O)*)CS1; dOrn = NCCC[C@@H](N)C(=O)O

By MIC is commonly meant the lowest concentration that inhibits growth of the organism. A low value points to greater potency. In the case of `CC[C@H](C)[C@H](N)C1=N[C@H](C(=O)N[C@@H](CC(C)C)C(=O)N[C@H](CCC(=O)O)C(=O)N[C@H](C(=O)N[C@H]2CCCCNC(=O)[C@H](CC(N)=O)NC(=O)[C@@H](CC(=O)O)NC(=O)[C@H](Cc3cnc[nH]3)NC(=O)[C@@H](Cc3ccccc3)NC(=O)[C@H]([C@@H](C)CC)NC(=O)[C@@H](CCCN)NC2=O)[C@@H](C)CC)CS1` [BACITRACIN] ({Ileψ(thiazoline)Cys}-L[dE]IK[dOrn]I[dF]H[dD]N; lactam 4-C), the MIC in the assay on Streptococcus pneumoniae [1] came out at 4.8 µg/mL (≈ 3.37 µM); with Streptococcus pneumoniae [2] it was 5.2 µg/mL (≈ 3.65 µM); in the assay with Streptococcus pneumoniae [3] it was 5.2 µg/mL (≈ 3.65 µM); in the assay on Streptococcus pneumoniae [4], 5.2 µg/mL (≈ 3.65 µM); with Streptococcus pneumoniae [5], 1 µg/mL (≈ 0.703 µM); with Streptococcus pneumoniae [6], 1 µg/mL (≈ 0.703 µM). In addition, the MIC against Streptococcus pneumoniae [7], in the assay on Streptococcus pneumoniae [8], in the assay on Streptococcus pneumoniae [9] and with Streptococcus pneumoniae [10] was 1 µg/mL (≈ 0.703 µM) each time.
Turning to `C/C(=C\CC(O)CC(O)CCC(C)C(O)C(C)C(O)CCCC(O)C(C)C(O)/C(C)=C/C(C)C(=O)/C(C)=C/C(O)C(O)CC(O)CC(OC1OC(C)C(O)C(N)C1O)C(C)CCC(O)CC(O)CCC(C)C(O)C(C)C(O)C(C)C)C(=O)C1=C(O)/C(=C/C(C)C)N(C)C1=O` (centres undefined) [VANCORESMYCIN], the MIC with Streptococcus pneumoniae [1] turned out to be 0.4 µg/mL (≈ 0.298 µM); with Streptococcus pneumoniae [2], 0.7 µg/mL (≈ 0.521 µM); with Streptococcus pneumoniae [3], 0.7 µg/mL (≈ 0.521 µM); against Streptococcus pneumoniae [4], 0.65 µg/mL (≈ 0.484 µM); with Streptococcus pneumoniae [5] it was 0.5 µg/mL (≈ 0.372 µM); in the assay on Streptococcus pneumoniae [6], 0.5 µg/mL (≈ 0.372 µM). Moreover, the figures for the MIC in the assay on Streptococcus pneumoniae [7], in the assay with Streptococcus pneumoniae [8] and against Streptococcus pneumoniae [9] were 0.5 µg/mL (≈ 0.372 µM), 0.4 µg/mL (≈ 0.298 µM) and 0.4 µg/mL (≈ 0.298 µM), respectively.
